Laboratory results reported in ChEMBL document CHEMBL1124184, “Dopamine autoreceptor agonists as potential antipsychotics. 1. (Aminoalkoxy)anilines” (J Med Chem, 1988).
The source made the active and inactive calls. The rule behind the calls is not given here.

Assays:
[1] = test system: Rattus norvegicus; experiment: Inhibition of accumulation of DOPA in rat striatum, after intraperitoneal administration.; type: functional; conditions: ip
Outline: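 Rats dosed ip 1 h before sacrifice; GBL (750 mg/kg ip) and NSD 1015 (100 mg/kg ip) given 30 and 25 min before sacrifice. Striatal DOPA measured by HPLC with electrochemical detection. ED50 is the dose giving half-maximal decrease in DOPA formation, from three to five dose levels with four to five rats per group.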

[2] = test system: Rattus norvegicus; experiment: Inhibition of locomotor activity in rats, after sc injection after dosing for a period of 30 min; type: functional; conditions: 0.5 h
[3] = test system: Rattus norvegicus; experiment: Inhibition of dopamine neuronal firing in the anesthetized rats after ip administration at a dose 2.5 mg/kg; type: functional; conditions: route intraperitoneal
Outline: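 Zona compacta DA cells of substantia nigra recorded extracellularly in chloral-anesthetized rats, identified by waveform and firing pattern, with recording sites confirmed histologically. Drug given at 2.5 mg/kg ip via an indwelling catheter. Baseline was the mean rate over the 2 min before injection. Effect was the mean over the 1-min period of maximal inhibition.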

[4] = test system: Rattus norvegicus; experiment: Reversal of 6-OHDA-induced depression in rats, after sc injection after dosing for a period of 30 min; type: functional; conditions: 0.5 h
Outline: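 Rats pretreated at least one month earlier with 6-OHDA (200 μg icv) plus pargyline (50 mg/kg ip) and desmethylimipramine (25 mg/kg ip), giving about 90% brain DA depletion checked in representative animals. Test drug given sc; locomotor activity recorded for 30 min starting immediately after dosing.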

[5] = test system: Rattus norvegicus; experiment: Inhibition of locomotor activity in rats after peroral administration of the compound.; type: functional; conditions: po
[6] = test system: Rattus norvegicus; experiment: Reversal of reserpine induced depression in rats, after sc injection after dosing for a period of 30 min; type: functional; conditions: 0.5 h
Outline: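 Normal rats given reserpine 5 mg/kg 24 h before testing, then test drug sc. Locomotor activity recorded for 30 min starting immediately after dosing. Locomotor stimulation read as reversal of reserpine-induced depression.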

[7] = test system: Monkey; experiment: Effect on Inhibition of Sidman avoidance in squirrel monkeys was determined; type: functional; conditions: in Saimiri
Outline: (§1)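 Sidman avoidance in mature squirrel monkeys; oral dosing at three doses, four animals per dose; ED50 with SEM derived from the dose-response.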

[8] = test system: Monkey; experiment: Effect on EPS liability in squirrel monkeys sensitized to haloperidol at 2.5 mg/kg; A=Active; type: functional, organism-based; design: dose 2.5 mg/kg; conditions: Cercopithecidae
[9] = test system: Monkey; experiment: Effect on Inhibition of Sidman avoidance in squirrel monkeys when administered orally; type: functional; conditions: in Saimiri, po; outline: as §1

## Nc1cccc(OCCCN2CC=C(c3ccccc3)CC2)c1
[1]
  ED50: 7 mg/kg
[2]
  ED50: 0.35 mg/kg
[3]
  inhibition in vivo at 2.5 mg/kg: 89%
[4]
  ED50: 0.13 mg/kg
[5]
  ED50: 12.1 mg/kg
[6]
  ED50: > 30 mg/kg

## Nc1cccc(OCCCN2CCN(c3ccccn3)CC2)c1
[3]
  inhibition in vivo at 2.5 mg/kg: 46%
[5]
  ED50: 9.2 mg/kg

## CSc1ccc2c(c1)N(CCC1CCCCN1C)c1ccccc1S2 (stereo not given) [THIORIDAZINE]
[7]
  ED50: 3.9 mg/kg
[8]
  EPS: Active

## CNc1cccc(OCCCN2CCN(c3ccccc3)CC2)c1
[3]
  inhibition in vivo at 2.5 mg/kg: 7%
[5]
  ED50: 9.4 mg/kg

## C1=C(c2ccccc2)CCN(CCCCc2c[nH]c3ccccc23)C1
[1]
  ED50: 2.2 mg/kg
[2]
  ED50: 0.64 mg/kg
[3]
  inhibition in vivo at 2.5 mg/kg: 100%
[4]
  ED50: 0.4 mg/kg
[5]
  ED50: 4.8 mg/kg
[6]
  ED50: > 30 mg/kg

## CN(C)c1cccc(OCCCN2CCN(c3ccccc3)CC2)c1
[3]
  inhibition in vivo at 2.5 mg/kg: 21%
[5]
  ED50: 9.2 mg/kg

## CCCN(CCCOc1cccc(N)c1)CCc1ccccc1
[3]
  inhibition in vivo at 2.5 mg/kg: 8%
[5]
  ED50: > 30 mg/kg

## CCCN1CCC[C@H](c2cccc(O)c2)C1
[1]
  ED50: 7.2 mg/kg
[2]
  ED50: 8.8 mg/kg
[3]
  inhibition in vivo at 2.5 mg/kg: 100%
[4]
  ED50: 0.6 mg/kg
[5]
  ED50: > 30 mg/kg

## CN1CCc2cccc3c2[C@H]1Cc1ccc(O)c(O)c1-3 [APOMORPHINE]
[1]
  ED50: 0.3 mg/kg
[2]
  ED50: 0.021 mg/kg
[3]
  inhibition in vivo at 2.5 mg/kg: 100%
[4]
  ED50: 0.006 mg/kg
[5]
  ED50: > 30 mg/kg
[6]
  ED50: 0.096 mg/kg

## Nc1cccc(OCCCN2CCN(c3ccccc3)CC2)c1
[1]
  ED50: 12 mg/kg
[2]
  ED50: 1.8 mg/kg
[3]
  inhibition in vivo at 2.5 mg/kg: 85%
[4]
  ED50: > 30 mg/kg
[5]
  ED50: 10.3 mg/kg
[9]
  ED50: 8.5 mg/kg
[6]
  ED50: > 30 mg/kg
